Assay results published in ChEMBL document CHEMBL4311931, “Controlling cellular distribution of drugs with permeability modifying moieties” (Medchemcomm, 2019).

Tests used:
[1] = biological target: T1, Beta-2 adrenergic receptor (Homo sapiens, UniProt P07550); experiment: Displacement of [3H](-)CGP 12177 from human recombinant beta2 adrenoceptor after 120 mins by scintillation counting method
Target sequence in this assay (P07550 whole entry): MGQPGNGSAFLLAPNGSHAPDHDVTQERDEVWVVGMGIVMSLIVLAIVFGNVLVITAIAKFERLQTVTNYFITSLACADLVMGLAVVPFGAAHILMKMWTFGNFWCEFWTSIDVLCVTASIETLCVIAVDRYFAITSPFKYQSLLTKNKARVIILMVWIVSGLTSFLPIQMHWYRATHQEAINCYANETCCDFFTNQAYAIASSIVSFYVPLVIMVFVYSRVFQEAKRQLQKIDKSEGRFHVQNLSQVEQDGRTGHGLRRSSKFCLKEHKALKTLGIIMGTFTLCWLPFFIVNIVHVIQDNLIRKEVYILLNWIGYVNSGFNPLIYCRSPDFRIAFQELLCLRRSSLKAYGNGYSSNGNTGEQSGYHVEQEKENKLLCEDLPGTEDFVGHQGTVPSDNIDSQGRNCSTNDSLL

[2] = biological target: T2, 5-hydroxytryptamine receptor 1A (Homo sapiens, UniProt P08908); experiment: Displacement of [3H]-OH-DPAT from human recombinant 5-HT1A receptor measured after 60 mins by scintillation counter method
T2 sequence (P08908 whole entry): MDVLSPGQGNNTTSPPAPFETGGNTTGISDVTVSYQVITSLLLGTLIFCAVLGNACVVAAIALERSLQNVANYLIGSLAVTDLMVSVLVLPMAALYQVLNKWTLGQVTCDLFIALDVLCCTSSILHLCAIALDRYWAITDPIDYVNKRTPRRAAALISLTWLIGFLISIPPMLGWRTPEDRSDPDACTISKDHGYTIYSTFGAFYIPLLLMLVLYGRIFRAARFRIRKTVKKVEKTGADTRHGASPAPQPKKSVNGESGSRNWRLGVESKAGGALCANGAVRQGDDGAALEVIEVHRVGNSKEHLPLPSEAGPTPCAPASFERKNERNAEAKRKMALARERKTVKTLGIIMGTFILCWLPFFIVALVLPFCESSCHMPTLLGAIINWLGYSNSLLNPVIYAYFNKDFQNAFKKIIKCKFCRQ

[3] = biological target: T1, Beta-2 adrenergic receptor; experiment: Displacement of [3H](-)CGP 12177 from human recombinant beta2 adrenoceptor after 120 mins by scintillation counting method relative to parent compound
Target sequence in this assay (P07550 whole entry, looked up): as the sequence (P07550 whole entry) above

[4] = biological target: T3, 5-hydroxytryptamine receptor 1A (Homo sapiens) (UniProt P08908); experiment: Displacement of [3H]-OH-DPAT from human recombinant 5-HT1A receptor measured after 60 mins by scintillation counter method relative to parent compound
T3 sequence (whole entry): T2 sequence (P08908 whole entry)

[5] = biological target: T2, 5-hydroxytryptamine receptor 1A; experiment: Antagonist activity at human 5HT1A expressed in BAF3 cells by fluorimetry analysis; assay type: cell-based
[6] = biological target: T1, Beta-2 adrenergic receptor; experiment: Antagonist activity at human recombinant beta2 adrenoreceptor expressed in CHOK1 cells incubated for 30 mins by HTRF; assay type: cell-based
Target sequence in this assay (P07550 whole entry): as the sequence (P07550 whole entry) above

[7] = biological target: T1, Beta-2 adrenergic receptor; experiment: Antagonist activity at human recombinant beta2 adrenoreceptor expressed in CHOK1 cells incubated for 30 mins by HTRF relative to parent compound; assay type: cell-based
Target sequence in this assay (P07550 whole entry, looked up): as the sequence (P07550 whole entry) above

[8] = Permeability of compound in 5% DMSO after 7 hrs by PAMPA; assay type: ADME; details: read-out: permeability
[9] = biological target: T4, Nicotinamide phosphoribosyltransferase (Homo sapiens, UniProt P43490); experiment: Displacement of fluorescent labelled OG488 from human full length FLAG-tagged NAMPT (1 to 491 residues) expressed in HEK293-6E cells in absence of PRPP by TR-FRET assay; assay type: cell-based
T4 sequence (P43490 whole entry, the tested form may be a part): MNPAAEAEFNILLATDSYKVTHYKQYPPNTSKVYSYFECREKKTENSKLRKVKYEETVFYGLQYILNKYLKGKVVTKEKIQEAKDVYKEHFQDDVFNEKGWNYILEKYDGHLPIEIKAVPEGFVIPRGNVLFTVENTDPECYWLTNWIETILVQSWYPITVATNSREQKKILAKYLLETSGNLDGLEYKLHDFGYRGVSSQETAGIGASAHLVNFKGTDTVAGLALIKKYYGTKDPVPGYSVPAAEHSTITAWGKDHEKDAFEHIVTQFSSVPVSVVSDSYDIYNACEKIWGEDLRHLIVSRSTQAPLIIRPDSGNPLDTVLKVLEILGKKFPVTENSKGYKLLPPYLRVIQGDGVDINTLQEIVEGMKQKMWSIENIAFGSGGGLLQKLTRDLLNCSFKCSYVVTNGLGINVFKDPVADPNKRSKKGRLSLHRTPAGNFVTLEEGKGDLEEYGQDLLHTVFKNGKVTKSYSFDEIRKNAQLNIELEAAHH

[10] = biological target: T4, Nicotinamide phosphoribosyltransferase; experiment: Displacement of fluorescent labelled OG488 from human full length FLAG-tagged NAMPT (1 to 491 residues) expressed in HEK293-6E cells in presence of PRPP by TR-FRET assay; assay type: cell-based
PC-3 = experiment: Antiproliferative activity against human PC3 cells assessed as reduction in cell viability by Celltiter-Glo assay; assay type: functional, cell-based
Procedure, shortened: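 PC3 cells from ATCC, authenticated by STR analysis. Viability was read by CellTiter-Glo, and cell EC50 is the geometric mean of at least two duplicate runs.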

DLD-1 [11] = experiment: cells; details: Homo sapiens
DLD-1 [12] = experiment: cells; details: Homo sapiens; remark: listed apart in the source
K562 = experiment: Antiproliferative activity against human K562 cells assessed as reduction in cell viability by measuring ATP level incubated for 3 days by Celltiter-Glo assay; assay type: functional, cell-based; details: K562, 72 h
Procedure, shortened: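 K562 cells grown in RPMI 1640 with 50 mM HEPES and 10% FBS at 37 °C in 5% CO2, then plated at 20 000 cells per well. Compounds were log-serially diluted in DMSO, then in RPMI, to final concentrations of 10 000 nM to 0.01 nM. Cells were exposed for 3 days, and total intracellular ATP was read by CellTiter-Glo. IC50 is the geometric mean of at least two duplicate runs.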

C=CCc1ccccc1OCC(O)CNCCOCCOCCOCCOCCN (stereo unspecified)
Ki [1]: 10.3 nM
Ki [2]: 35.8 nM
fold change (FC) [3]: 20.6
fold change (FC) [4]: 1.66
IC50 [5]: > 1000 nM
IC50 [6]: 100 nM
fold change (FC) [7]: 30.3

CC(C)NCC(O)COc1ccccc1CCCSCC(=O)NCCOCCOCCNC(=O)OC(C)(C)C (stereo unspecified)
Papp at 7 h [8]: 0.0189 ×10⁻⁶ cm/s
Ki [1]: 3.2 nM
Ki [2]: 48.9 nM
fold change (FC) [3]: 0.21
fold change (FC) [4]: 0.871
IC50 [5]: 640 nM
IC50 [6]: 22 nM
fold change (FC) [7]: 0.31

C=CCc1ccccc1OCC(O)CNCCOCCOCCOCCOCCNC(=O)CCCCCC1(C)C(/C=C/C=C/C=C2/N(CCCS(=O)(=O)O)c3ccc(S(=O)(=O)O)cc3C2(C)C)=[N+](CCCS(=O)(=O)[O-])c2ccc(S(=O)(=O)O)cc21 (stereo unspecified)
Ki [1]: 547 nM
Ki [2]: 2860 nM
fold change (FC) [3]: 1090
fold change (FC) [4]: 132
IC50 [5]: > 1000 nM
IC50 [6]: 500 nM
fold change (FC) [7]: 151

Cc1nc(Nc2ncc(C(=O)Nc3c(C)cccc3Cl)s2)cc(N2CCNCC2)n1
Papp at 7 h [8]: 0.0371 ×10⁻⁶ cm/s

C=CCc1ccccc1OCC(O)CNCCOCCOCCOCCOCCNC(=O)CS(=O)(=O)O (stereo unspecified)
Ki [1]: 752 nM
Ki [2]: 261 nM
fold change (FC) [3]: 150
fold change (FC) [4]: 12.1
IC50 [5]: > 1000 nM
IC50 [6]: 83.4 nM
fold change (FC) [7]: 25.3

O=C(/C=C/c1cccnc1)NCCCCC1CCN(C(=O)c2cccc(CNC(=O)COCCOCCNC(=O)C3C(C(=O)O)C(C(=O)O)C3C(=O)O)c2)CC1 (stereo unspecified)
Ki [9]: 359 nM
Ki [10]: 5.9 nM
IC50 (PC-3): 7330 nM

CC(C)(C)OC(=O)NCCOCCOCC(=O)NCc1cccc(C(=O)N2CCC(CCCCNC(=O)/C=C/c3cccnc3)CC2)c1
Papp at 7 h [8]: 1.2 ×10⁻⁶ cm/s
Ki [9]: 14 nM
Ki [10]: 0.2 nM
IC50 (PC-3): 30.7 nM

Cc1sc2c(c1C)C(c1ccc(Cl)cc1)=N[C@@H](CC(=O)OC(C)(C)C)c1nnc(C)n1-2
Papp at 7 h [8]: 2.24 ×10⁻⁶ cm/s

O=C(O)C1C(C(=O)O)C(C(=O)NCCOCCOCC(=O)N2CCN(C(=O)c3cc(Cc4n[nH]c(=O)c5ccccc45)ccc3F)CC2)C1C(=O)O (stereo unspecified)
EC50 (DLD-1 [11]): > 100000 nM
EC50 (DLD-1 [12]): 7800 nM

Cc1nc(Nc2ncc(C(=O)Nc3c(C)cccc3Cl)s2)cc(N2CCN(CCOCCOCCN)CC2)n1
Papp at 7 h [8]: 0.056 ×10⁻⁶ cm/s
IC50 (K562): 628 nM

CC(C)NCC(O)COc1ccccc1CCCSCC(=O)NCCOCCOCCNC(=O)CS(=O)(=O)O (stereo unspecified)
Ki [1]: 16.4 nM
Ki [2]: 1780 nM
fold change (FC) [3]: 1.09
fold change (FC) [4]: 15.1
IC50 [5]: > 10000 nM
IC50 [6]: 86 nM
fold change (FC) [7]: 1.19

CC(C)NCC(O)COc1ccccc1CCCSCC(=O)NCCOCCOCCN (stereo unspecified)
Ki [1]: 2.9 nM
Ki [2]: 2860 nM
fold change (FC) [3]: 0.19
fold change (FC) [4]: 6.32
IC50 [5]: > 10000 nM
IC50 [6]: 19 nM
fold change (FC) [7]: 0.26

NCCOCCOCC(=O)N1CCN(C(=O)c2cc(Cc3n[nH]c(=O)c4ccccc34)ccc2F)CC1
Papp at 7 h [8]: 0.00119 ×10⁻⁶ cm/s
EC50 (DLD-1 [11]): > 100000 nM
EC50 (DLD-1 [12]): 600 nM

O=C(/C=C/c1cccnc1)NCCCCC1CCN(C(=O)c2cccc(CNC(=O)COCCOCCNC(=O)CS(=O)(=O)O)c2)CC1
Ki [9]: 285 nM
Ki [10]: 7.9 nM
IC50 (PC-3): 7230 nM

Cc1nn(C)cc1-c1ccc2cc(CCN3CCC[C@H]3C)ccc2n1
Papp at 7 h [8]: 1.13 ×10⁻⁶ cm/s

C=CCc1ccccc1OCC(O)CNC(C)C (stereo unspecified) [ALPRENOLOL]
Papp at 7 h [8]: 10.9 ×10⁻⁶ cm/s
Ki [2]: 21.6 nM
IC50 [5]: 630 nM
